Test system: Fibroblast
Assay: Multiplex assay against human fibroblast
Format: toxicity, cell-based
Procedure, shortened: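 Compound was added to live cells that had been stained at seeding with Hoechst33342, BioTracker Green Microtubule Cytoskeleton Dye, MitoTracker Red and Annexin V Alexa Fluor 680, and imaging followed on a CQ1 microscope at 37°C and 5% CO2. CellPathfinder machine-learning gating divided cells into Hoechst high-intensity objects or normal cells, normal cells into healthy, pyknosed or fragmented nuclei, and pyknosed cells into mitotic or apoptotic. Tubulin, mitochondrial-mass and membrane-permeability phenotypes are per cents of healthy-nucleus cells.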

[1] = 12 h, 1 µM, compound concentration 1 uM, replicate 1
[2] = 12 h, 1 µM, compound concentration 1 uM, replicate 2
[3] = 12 h, 10 µM, compound concentration 10 uM, replicate 1
[4] = 12 h, 10 µM, compound concentration 10 uM, replicate 2
[5] = 24 h, 1 µM, compound concentration 1 uM, replicate 1
[6] = 24 h, 1 µM, compound concentration 1 uM, replicate 2
[7] = 24 h, 10 µM, compound concentration 10 uM, replicate 1
[8] = 24 h, 10 µM, compound concentration 10 uM, replicate 2
[9] = 48 h, 1 µM, compound concentration 1 uM, replicate 1
[10] = 48 h, 1 µM, compound concentration 1 uM, replicate 2
[11] = 48 h, 10 µM, compound concentration 10 uM, replicate 1
[12] = 48 h, 10 µM, compound concentration 10 uM, replicate 2

Structure (SMILES): Cn1cc(C(=O)OCC2CCN(CCNS(C)(=O)=O)CC2)c2ccccc21
- Population Apoptotic (%) [1]: 44%
- Population Fragmented Nuclei (%) [1]: 13%
- Population Healthy Nuclei (%) [1]: 71%
- Population Hoechst High Intensity Objects (%) [1]: 1%
- Population Membrane Permeable-Phenotype (%) [1]: 0%
- Population Mitochondria Different-Phenotype (%) [1]: 3%
- Population Mitotic Cells (%) [1]: 55%
- Population Normal (%) [1]: 98%
- Population Pyknosed Nuclei (%) [1]: 14%
- Population Tubulin-Different-Phenotype (%) [1]: 23%
- Total Cell Count [1]: 202
- Population Apoptotic (%) [2]: 33%
- Population Fragmented Nuclei (%) [2]: 21%
- Population Healthy Nuclei (%) [2]: 46%
- Population Hoechst High Intensity Objects (%) [2]: 4%
- Population Membrane Permeable-Phenotype (%) [2]: 9%
- Population Mitochondria Different-Phenotype (%) [2]: 1%
- Population Mitotic Cells (%) [2]: 66%
- Population Normal (%) [2]: 95%
- Population Pyknosed Nuclei (%) [2]: 32%
- Population Tubulin-Different-Phenotype (%) [2]: 37%
- Total Cell Count [2]: 164
- Population Apoptotic (%) [3]: 48%
- Population Fragmented Nuclei (%) [3]: 29%
- Population Healthy Nuclei (%) [3]: 55%
- Population Hoechst High Intensity Objects (%) [3]: 3%
- Population Membrane Permeable-Phenotype (%) [3]: 0%
- Population Mitochondria Different-Phenotype (%) [3]: 9%
- Population Mitotic Cells (%) [3]: 51%
- Population Normal (%) [3]: 96%
- Population Pyknosed Nuclei (%) [3]: 14%
- Population Tubulin-Different-Phenotype (%) [3]: 41%
- Total Cell Count [3]: 207
- Population Apoptotic (%) [4]: 25%
- Population Fragmented Nuclei (%) [4]: 32%
- Population Healthy Nuclei (%) [4]: 51%
- Population Hoechst High Intensity Objects (%) [4]: 5%
- Population Membrane Permeable-Phenotype (%) [4]: 5%
- Population Mitochondria Different-Phenotype (%) [4]: 7%
- Population Mitotic Cells (%) [4]: 75%
- Population Normal (%) [4]: 94%
- Population Pyknosed Nuclei (%) [4]: 16%
- Population Tubulin-Different-Phenotype (%) [4]: 47%
- Total Cell Count [4]: 184
- Population Apoptotic (%) [5]: 31%
- Population Fragmented Nuclei (%) [5]: 13%
- Population Healthy Nuclei (%) [5]: 74%
- Population Hoechst High Intensity Objects (%) [5]: 5%
- Population Membrane Permeable-Phenotype (%) [5]: 0%
- Population Mitochondria Different-Phenotype (%) [5]: 0%
- Population Mitotic Cells (%) [5]: 68%
- Population Normal (%) [5]: 94%
- Population Pyknosed Nuclei (%) [5]: 11%
- Population Tubulin-Different-Phenotype (%) [5]: 23%
- Total Cell Count [5]: 201
- Population Apoptotic (%) [6]: 30%
- Population Fragmented Nuclei (%) [6]: 25%
- Population Healthy Nuclei (%) [6]: 47%
- Population Hoechst High Intensity Objects (%) [6]: 2%
- Population Membrane Permeable-Phenotype (%) [6]: 7%
- Population Mitochondria Different-Phenotype (%) [6]: 6%
- Population Mitotic Cells (%) [6]: 69%
- Population Normal (%) [6]: 97%
- Population Pyknosed Nuclei (%) [6]: 26%
- Population Tubulin-Different-Phenotype (%) [6]: 48%
- Total Cell Count [6]: 168
- Population Apoptotic (%) [7]: 80%
- Population Fragmented Nuclei (%) [7]: 33%
- Population Healthy Nuclei (%) [7]: 53%
- Population Hoechst High Intensity Objects (%) [7]: 5%
- Population Membrane Permeable-Phenotype (%) [7]: 0%
- Population Mitochondria Different-Phenotype (%) [7]: 3%
- Population Mitotic Cells (%) [7]: 20%
- Population Normal (%) [7]: 94%
- Population Pyknosed Nuclei (%) [7]: 13%
- Population Tubulin-Different-Phenotype (%) [7]: 42%
- Total Cell Count [7]: 201
- Population Apoptotic (%) [8]: 41%
- Population Fragmented Nuclei (%) [8]: 40%
- Population Healthy Nuclei (%) [8]: 43%
- Population Hoechst High Intensity Objects (%) [8]: 4%
- Population Membrane Permeable-Phenotype (%) [8]: 3%
- Population Mitochondria Different-Phenotype (%) [8]: 5%
- Population Mitotic Cells (%) [8]: 58%
- Population Normal (%) [8]: 95%
- Population Pyknosed Nuclei (%) [8]: 16%
- Population Tubulin-Different-Phenotype (%) [8]: 52%
- Total Cell Count [8]: 188
- Population Apoptotic (%) [9]: 54%
- Population Fragmented Nuclei (%) [9]: 14%
- Population Healthy Nuclei (%) [9]: 72%
- Population Hoechst High Intensity Objects (%) [9]: 5%
- Population Membrane Permeable-Phenotype (%) [9]: 0%
- Population Mitochondria Different-Phenotype (%) [9]: 1%
- Population Mitotic Cells (%) [9]: 45%
- Population Normal (%) [9]: 94%
- Population Pyknosed Nuclei (%) [9]: 12%
- Population Tubulin-Different-Phenotype (%) [9]: 23%
- Total Cell Count [9]: 197
- Population Apoptotic (%) [10]: 52%
- Population Fragmented Nuclei (%) [10]: 33%
- Population Healthy Nuclei (%) [10]: 54%
- Population Hoechst High Intensity Objects (%) [10]: 4%
- Population Membrane Permeable-Phenotype (%) [10]: 5%
- Population Mitochondria Different-Phenotype (%) [10]: 2%
- Population Mitotic Cells (%) [10]: 47%
- Population Normal (%) [10]: 95%
- Population Tubulin-Different-Phenotype (%) [10]: 43%
- Total Cell Count [10]: 177
- Population Apoptotic (%) [11]: 68%
- Population Fragmented Nuclei (%) [11]: 28%
- Population Healthy Nuclei (%) [11]: 58%
- Population Hoechst High Intensity Objects (%) [11]: 9%
- Population Membrane Permeable-Phenotype (%) [11]: 0%
- Population Mitochondria Different-Phenotype (%) [11]: 9%
- Population Mitotic Cells (%) [11]: 32%
- Population Normal (%) [11]: 90%
- Population Pyknosed Nuclei (%) [11]: 13%
- Population Tubulin-Different-Phenotype (%) [11]: 49%
- Total Cell Count [11]: 199
- Population Apoptotic (%) [12]: 50%
- Population Fragmented Nuclei (%) [12]: 40%
- Population Healthy Nuclei (%) [12]: 46%
- Population Hoechst High Intensity Objects (%) [12]: 6%
- Population Membrane Permeable-Phenotype (%) [12]: 2%
- Population Mitochondria Different-Phenotype (%) [12]: 8%
- Population Mitotic Cells (%) [12]: 50%
- Population Normal (%) [12]: 93%
- Population Pyknosed Nuclei (%) [12]: 12%
- Population Tubulin-Different-Phenotype (%) [12]: 60%
- Total Cell Count [12]: 190

From ChEMBL document CHEMBL5058577, “EUbOPEN Chemogenomics Library 2 (Multiplex)” (2022)
